Measurements taken from ChEMBL document CHEMBL1153230, “Synthesis and evaluation of 3-amino-6-aryl-pyridazines as selective CB(2) agonists for the treatment of inflammatory pain” (Bioorg Med Chem Lett, 2010).
Values after ≈ are worked out from the molar mass of the structure shown. Active and inactive are the calls of the source. The calls are words filed in the database; no cut-off is given here.

How the values were obtained:
Cannabinoid receptor 1 [1] = target: T1, Cannabinoid receptor 1 (Homo sapiens, UniProt P21554); assay: Agonist activity at human CB1 receptor up to 30 uM; format: functional
T1 sequence (P21554 whole entry): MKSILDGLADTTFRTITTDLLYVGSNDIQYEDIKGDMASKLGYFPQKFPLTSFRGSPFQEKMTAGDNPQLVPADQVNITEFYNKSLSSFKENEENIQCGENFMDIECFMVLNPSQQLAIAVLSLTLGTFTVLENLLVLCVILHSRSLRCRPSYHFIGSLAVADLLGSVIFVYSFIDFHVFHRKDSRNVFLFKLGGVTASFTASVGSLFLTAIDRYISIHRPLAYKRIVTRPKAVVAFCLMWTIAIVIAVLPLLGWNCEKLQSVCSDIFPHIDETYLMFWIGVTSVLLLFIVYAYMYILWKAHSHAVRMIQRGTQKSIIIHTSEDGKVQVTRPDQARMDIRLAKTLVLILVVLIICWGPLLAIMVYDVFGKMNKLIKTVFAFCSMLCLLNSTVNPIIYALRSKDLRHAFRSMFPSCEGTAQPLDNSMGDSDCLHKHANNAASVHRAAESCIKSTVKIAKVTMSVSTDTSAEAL
How it was run: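 Human CB1 receptor agonist assay, tested at concentrations up to 30 µM (method per cited reference). Potency reported as pEC50. Efficacy is expressed as a percentage of the efficacy of the full agonist HU210. Values are the mean of at least two determinations.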

Cannabinoid receptor 2 [2] = target: T2, Cannabinoid receptor 2 (Homo sapiens, UniProt P34972); assay: Agonist activity at human CB2 receptor; format: functional
T2 sequence (P34972 whole entry): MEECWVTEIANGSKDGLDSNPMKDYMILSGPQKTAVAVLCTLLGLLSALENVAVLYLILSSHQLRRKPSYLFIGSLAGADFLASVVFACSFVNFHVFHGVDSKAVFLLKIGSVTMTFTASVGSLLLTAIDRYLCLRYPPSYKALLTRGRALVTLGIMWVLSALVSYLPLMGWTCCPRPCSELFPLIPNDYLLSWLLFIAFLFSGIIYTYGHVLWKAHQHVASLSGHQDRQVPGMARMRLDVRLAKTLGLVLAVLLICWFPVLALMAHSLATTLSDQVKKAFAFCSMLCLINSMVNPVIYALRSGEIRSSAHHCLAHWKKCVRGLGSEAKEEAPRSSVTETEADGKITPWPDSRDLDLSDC
How it was run: (§1)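 Agonist pEC50 and efficacy at human receptor. Efficacy is expressed as a percentage relative to HU210 efficacy. Values are the mean of at least two determinations.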

Cannabinoid receptor 2 [3] = target: T2, Cannabinoid receptor 2; assay: Agonist activity at human CB2 receptor relative to HU210; format: functional; how it was run: as §1
[4] = Aqueous solubility of the compound; format: physicochemical
Cannabinoid receptor 1 [5] = target: T1, Cannabinoid receptor 1; assay: Agonist activity at human CB1 receptor; format: functional; how it was run: as §1
Cannabinoid receptor 1 [6] = target: T1, Cannabinoid receptor 1; assay: Agonist activity at human CB1 receptor relative to HU210; format: functional; how it was run: as §1
[7] = Blood clearance in rat at 1 mg/kg, iv; format: ADME, organism-based; parameters: dose 1 mg/kg, route intravenous
How it was run: (§2)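 Rats given an intravenous infusion at a target dose of 1 mg free base/kg for pharmacokinetic parameters.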

[8] = Volume of distribution at steady state in rat at 1 mg/kg, iv; format: ADME, organism-based; parameters: dose 1 mg/kg, route intravenous; settings: in vivo, read-out: Vdss; how it was run: as §2
[9] = Half life in rat at 1 mg/kg, iv; format: ADME, organism-based; parameters: dose 1 mg/kg, route intravenous; settings: in vivo; how it was run: as §2
[10] = Cmax in rat at 3 mg/kg, po; format: ADME, organism-based; parameters: dose 3 mg/kg, route oral; settings: in vivo
How it was run: (§3)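 Rats given a single oral dose by gastric gavage, formulated in 1% (w/v) aqueous methylcellulose, at a target dose of 3 mg/kg free base, for pharmacokinetic parameters.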

[11] = Tmax in rat at 3 mg/kg, po; format: ADME, organism-based; parameters: dose 3 mg/kg, route oral; settings: in vivo; how it was run: as §3
[12] = Oral bioavailability in rat at 3 mg/kg; format: ADME, organism-based; settings: in vivo; how it was run: as §3
[13] = Drug level in rat blood at 1 mg/kg, po after 1 hr; format: ADME, organism-based; parameters: dose 1 mg/kg, route oral
How it was run: (§4)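 Rat blood and brain tissue samples taken from FCA weight-bearing study animals 1 h after a 1 mg/kg oral dose. Compound concentrations measured in each; brain:blood ratio derived from the two concentrations.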

[14] = Drug level in rat brain at 1 mg/kg, po after 1 hr; format: ADME, organism-based; parameters: dose 1 mg/kg, route oral; settings: read-out: Drug uptake; how it was run: as §4
[15] = Ratio of drug level in brain to blood in rat at 1 mg/kg, po; format: ADME, organism-based; parameters: dose 1 mg/kg, route oral; how it was run: as §4
Rattus norvegicus = assay: Toxicity in rat assessed as induction of hypothermia up to 300 mg/kg po; format: organism-based; parameters: dose 300 mg/kg, route oral; settings: in vivo
[16] = Cmax in rat brain at 6.6 uM; format: ADME, organism-based; parameters: dose 6.6 uM

| Structure (SMILES) | EC50 (Cannabinoid receptor 2 [2]) [nM] | Efficacy (Cannabinoid receptor 2 [3]) [%] | EC50 (Cannabinoid receptor 1 [5]) [nM] | also measured |
| --- | --- | --- | --- | --- |
| Clc1cccc(-c2ncc(N3CCOCC3)cn2)c1Cl | 50.1 | 92 | – | Activity (Cannabinoid receptor 1 [1]): inactive; solubility [4]: < 1 µg/mL |
| Cc1ccccc1-c1ccc(N2CCOCC2)nn1 | 7940 | 38 | > 31600 | – |
| c1ccc(COc2cccc(-c3ccc(N4CCOCC4)nn3)c2)cc1 | > 31600 | – | > 31600 | – |
| C[C@@H]1CC[C@H](C)N1c1ccc(-c2cccc3ncccc23)nn1 | 200 | 75 | > 31600 | – |
| Clc1cccc(-c2ccc(N3CCOCC3)cc2)c1Cl | 39.8 | 86 | – | Activity (Cannabinoid receptor 1 [1]): inactive |
| C[C@@H]1CC[C@H](C)N1c1ccc(-c2cc3ccccc3o2)nn1 | 158 | 70 | > 31600 | – |
| C[C@@H]1C=C[C@H](C)N1c1ccc(-c2cccc(Cl)c2Cl)nn1 | 0.631 | 93 | 6310 | Efficacy (Cannabinoid receptor 1 [6]): 21% |
| FC1(F)CCN(c2ccc(-c3cccc(Cl)c3Cl)nn2)CC1 | 15.8 | 83 | > 31600 | – |
| Clc1cccc(-c2ccc(NC3CCOCC3)nn2)c1Cl | > 31600 | – | > 31600 | – |
| COc1ccccc1-c1ccc(N2CCOCC2)nn1 | 12600 | 37 | > 31600 | – |
| Clc1cccc(-c2ccc(N3CCOCC3)nn2)c1Cl | 79.4 | 76 | > 31600 | Activity (Cannabinoid receptor 1 [1]): inactive; solubility [4]: 6 µg/mL (≈ 19.3 µM) |
| Cc1ccc(-c2ccc(N3CCOCC3)nn2)c(Cl)c1 | > 31600 | – | > 31600 | – |
| Clc1cccc(-c2ccc(N3CCCCC3)nn2)c1Cl | 6.31 | 86 | > 31600 | – |
| Clc1ccc(Cl)c(-c2ccc(N3CCOCC3)nn2)c1 | 398 | 39 | > 31600 | – |
| FC(F)(F)c1cccc(-c2ccc(N3CCOCC3)nn2)c1C(F)(F)F | 158 | 75 | > 31600 | – |
| C[C@@H]1CC[C@H](C)N1c1ccc(-c2c[nH]c3ccccc23)nn1 | 251 | 61 | > 31600 | – |
| C[C@@H]1CC[C@H](C)N1c1ccc(-c2cccc(Cl)c2Cl)nn1 | 1.26 | 83 | 2510 | Efficacy (Cannabinoid receptor 1 [6]): 57% |
| C[C@@H]1CC[C@H](C)N1c1ccc(-c2cccc3cccnc23)nn1 | 79.4 | 82 | > 31600 | – |

| Structure (SMILES) | EC50 (Cannabinoid receptor 2 [2]) [nM] | Efficacy (Cannabinoid receptor 2 [3]) [%] | EC50 (Cannabinoid receptor 1 [5]) [nM] | also measured |
| --- | --- | --- | --- | --- |
| O=S1(=O)CCN(c2ccc(-c3cccc(Cl)c3Cl)nn2)CC1 | 631 | 89 | > 31600 | – |
| Clc1cccc(-c2ccc(N3CCOCC3)nc2)c1Cl | – | – | – | Activity (Cannabinoid receptor 1 [1]): inactive |
| Clc1cccc(-c2cnc(N3CCOCC3)nn2)c1Cl | 100 | 78 | – | Activity (Cannabinoid receptor 1 [1]): inactive |
| Clc1cccc(-c2cnc(N3CCOCC3)cn2)c1Cl | 39.8 | 89 | – | Activity (Cannabinoid receptor 1 [1]): inactive; solubility [4]: 1 µg/mL (≈ 3.22 µM) |
| FC(F)(F)c1ccccc1-c1ccc(N2CCOCC2)nn1 | 1260 | 78 | > 31600 | – |
| c1ccc(COc2ccccc2-c2ccc(N3CCOCC3)nn2)cc1 | 631 | 45 | 3980 | Efficacy (Cannabinoid receptor 1 [6]): 11% |
| Clc1cccc(-c2cnc(N3CCOCC3)nc2)c1Cl | 200 | 67 | – | Activity (Cannabinoid receptor 1 [1]): inactive |
| Clc1ccccc1-c1ccc(N2CCOCC2)nn1 | 1580 | 77 | > 31600 | – |
| C[C@@H]1CC[C@H](C)N1c1ccc(-c2cccc3cnccc23)nn1 | 39.8 | 93 | 20000 | Efficacy (Cannabinoid receptor 1 [6]): 52% |
| C[C@@H]1CC[C@H](C)N1c1ccc(-c2cncc3ccccc23)nn1 | 10 | 85 | 7940 | Efficacy (Cannabinoid receptor 1 [6]): 71%; clearance [7]: 57 mL/min/kg; Vd [8]: 1.7 L/kg; half-life [9]: 18 min; Cmax [10]: 340 nM; Tmax [11]: 54 min; bioavailability [12]: 26%; concentration at 1 h [13]: 300 nM; concentration at 1 h [14]: 500 nM; Kp [15]: 1; Activity (Rattus norvegicus): Toxic; Cmax at 6.6 µM [16]: 11000 nM |
| Clc1cccc(-c2ccc(N3CCCC3)nn2)c1Cl | 25.1 | 56 | > 31600 | – |
| FC(F)(F)c1cccc(-c2ccc(N3CCOCC3)nn2)c1 | 1000 | 15 | > 31600 | – |
| Clc1cccc(-c2ccc(NC3CCCCC3)nn2)c1Cl | 200 | 69 | > 31600 | – |
| Cc1cccc(-c2ccc(N3CCOCC3)nn2)c1C | 2000 | 71 | > 31600 | – |
| FC(F)(F)Oc1ccccc1-c1ccc(N2CCOCC2)nn1 | 1260 | 55 | > 31600 | – |
| Clc1ccc(-c2ccc(N3CCOCC3)nn2)c(Cl)c1 | > 31600 | – | > 31600 | – |
| Clc1cc(Cl)c(Cl)c(-c2ccc(N3CCOCC3)nn2)c1 | 50.1 | 78 | > 31600 | – |
| COc1ccc(-c2ccc(N3CCOCC3)nn2)c(Cl)c1 | > 31600 | – | > 31600 | – |
